Here are results for 10 compounds from ChEMBL document CHEMBL1129568, “Structure-activity relationships of the antimalarial agent artemisinin. 3. Total synthesis of (+)-13-carbaartemisinin and related tetra- and tricyclic structures” (J Med Chem, 1996).

For assay [1], the system named is Plasmodium falciparum. The assay can be described thus: In vitro antimalarial activity against Plasmodium falciparum W-2 relative to artemisinin. Type of assay: functional. Summed up:
(§1)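 Relative potency is the artemisinin IC50 divided by the analog IC50, × 100%, with artemisinin set at 100%. Tested in vitro against P. falciparum D-6 or W-2.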

For assay [2], the system named is Plasmodium falciparum. The assay can be described thus: In vitro antimalarial activity against Plasmodium falciparum D6 relative to artemisinin. Type of assay: functional. Summed up:
as §1

The subject of assay [3] is Plasmodium falciparum. Put plainly: In vitro antimalarial activity for Plasmodium falciparum W2. The format is functional, organism-based.
In assay [4] the test system is Plasmodium falciparum. Put plainly: In vitro antimalarial activity for Plasmodium falciparum D6. The format is functional, organism-based.
The subject of assay [5] is Plasmodium falciparum. Put plainly: In vitro antimalarial activity for Plasmodium falciparum D6; Not active. Type of assay: functional, organism-based.
The subject of assay [6] is Plasmodium falciparum. The assay can be described thus: In vitro antimalarial activity for Plasmodium falciparum W2; Not active. The format is functional, organism-based.
In assay [7] the test system is Plasmodium falciparum. Put plainly: In vitro antimalarial activity for Plasmodium falciparum D6 in LDH […] assay. The format is functional, organism-based. Summed up: (§2)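 In vitro test against P. falciparum D-6 or W-2 using Makler's parasite lactate dehydrogenase (pLDH) assay, which reads out parasite pLDH enzyme activity. Run at the University of Mississippi.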

The test system of assay [8] is Plasmodium falciparum. The assay can be described thus: In vitro antimalarial activity for Plasmodium falciparum W2 in LDH […] assay. Type of assay: functional, organism-based. The method, boiled down:
as §2
(In general: LDH leaks from cells whose membrane has failed.)

Values after ≈ are worked out from the molar mass of the structure shown.

For orientation: IC50 means the concentration that inhibits the measured activity by half. A lower IC50 goes with higher potency. On to `C[C@@H]1CC[C@H]2[C@@H](C)CO[C@@H]3C[C@@]4(C)CC[C@@H]1[C@]32OO4`, for which the Relative activity with Plasmodium falciparum [1] came out at 16; with Plasmodium falciparum [2] it was 32. In addition, the IC50 with Plasmodium falciparum [3] amounted to 0.00279 µg/mL (≈ 0.0105 µM); with Plasmodium falciparum [4] it was 0.00287 µg/mL (≈ 0.0108 µM).

`C[C@@H]1CC[C@@H]([C@@H](C)COCc2ccccc2)[C@@]23C=C[C@@](C)(CC[C@@H]12)OO3`: the half-inhibitory concentration (IC50) result in the assay on Plasmodium falciparum [5] and in the assay with Plasmodium falciparum [6] was “Not Active” in each case.

On to `C[C@@H]1CC[C@H]2[C@@H](C)C(=O)O[C@@H]3O[C@@]4(C)CC[C@@H]1[C@]32OO4` [ARTEMISININ], for which the Relative activity in the assay on Plasmodium falciparum [1] and in the assay on Plasmodium falciparum [2] was 100 each time. In addition, the 50% inhibitory concentration (IC50) with Plasmodium falciparum [7] was 0.0014 µg/mL (≈ 0.00496 µM); in the assay on Plasmodium falciparum [8], 0.0022 µg/mL (≈ 0.00779 µM); in the assay with Plasmodium falciparum [3], 0.00048 µg/mL (≈ 0.0017 µM); in the assay on Plasmodium falciparum [4], 0.00097 µg/mL (≈ 0.00344 µM).

Consider `C[C@@H]1CC[C@@H]([C@@H](C)CO)[C@@]23C=C[C@@](C)(CC[C@@H]12)OO3`, for which the IC50 entry with Plasmodium falciparum [6] was “Not Active”; in the assay on Plasmodium falciparum [4] it was 1 µg/mL (≈ 3.75 µM).

Turning to `COC[C@H](C)[C@@H]1CC[C@@H](C)[C@@H]2CC[C@]3(C)C=C[C@@]21OO3`, the IC50 result with Plasmodium falciparum [6] is “Not Active”; with Plasmodium falciparum [4], 0.92 µg/mL (≈ 3.28 µM).

Consider `C[C@@H]1CC[C@H]2[C@@H](C)CO[C@H]3C[C@]4(C)CC[C@@H]1[C@@]32OO4`, for which the Relative activity with Plasmodium falciparum [1] is listed as 58; in the assay on Plasmodium falciparum [2], 53. Also, the IC50 in the assay on Plasmodium falciparum [3] was determined as 0.00078 µg/mL (≈ 0.00293 µM); in the assay on Plasmodium falciparum [4], 0.00172 µg/mL (≈ 0.00646 µM).

Turning to `COC[C@H](C)[C@@H]1CC[C@@H](C)[C@@H]2CC[C@]3(C)CC[C@@]21OO3`, the IC50 with Plasmodium falciparum [3] came to 0.7 µg/mL (≈ 2.48 µM); in the assay with Plasmodium falciparum [4] it was 0.31 µg/mL (≈ 1.1 µM).

Consider `C[C@@H]1CC[C@@H]([C@@H](C)COCc2ccccc2)[C@@]23CC[C@@](C)(CC[C@@H]12)OO3`, for which the IC50 in the assay on Plasmodium falciparum [3] came out at 0.66 µg/mL (≈ 1.84 µM); in the assay on Plasmodium falciparum [4], 0.29 µg/mL (≈ 0.809 µM).

As to `C[C@@H]1CC[C@H]2[C@@H](C)C(=O)O[C@@H]3C[C@@]4(C)CC[C@@H]1[C@]32OO4`, the Relative activity with Plasmodium falciparum [1] is listed as 11; in the assay with Plasmodium falciparum [2] it was 23.3. In addition, the IC50 was found to be 0.006 µg/mL (≈ 0.0214 µM) in the assay on Plasmodium falciparum [7], 0.02 µg/mL (≈ 0.0713 µM) with Plasmodium falciparum [8], 0.0126 µg/mL (≈ 0.045 µM) with Plasmodium falciparum [3] and 0.0388 µg/mL (≈ 0.138 µM) with Plasmodium falciparum [4].

In the case of `C[C@@H]1CC[C@@H]([C@@H](C)CO)[C@@]23CC[C@@](C)(CC[C@@H]12)OO3`, the values for the IC50 with Plasmodium falciparum [3] and with Plasmodium falciparum [4] were 1.5 µg/mL (≈ 5.59 µM) and 0.3 µg/mL (≈ 1.12 µM), respectively.
